Measurements from ChEMBL document CHEMBL3045755, “Specific and differential inhibition of very-long-chain fatty acid elongases from Arabidopsis thaliana by different herbicides” (Proc Natl Acad Sci U S A, 2004).
Activity calls are given as the source filed them. The calls are words filed in the database; no cut-off is given here.

Tests used:
[1] = tested on: Saccharomyces cerevisiae; assay: Growth inhibition of Saccharomyces cerevisiae INVSc1 at 100 uM after 18 to 20 hr; format: organism-based; details: in vivo
How it was run: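 Yeast strains expressing the active elongases were induced in raffinose/galactose medium with herbicide at 100 μM for the 18–20 h incubation. Growth was followed by optical density and compared with cultures lacking inhibitor.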

[2] = tested on: Arabidopsis thaliana; assay: Herbicidal activity against Arabidopsis thaliana assessed as apperance of fiddle head phenotype; format: functional, organism-based
[3] = target: T1, 3-ketoacyl-CoA synthase 20 (Arabidopsis thaliana) (UniProt Q9FG87); assay: Inhibition of Arbidopsis thaliana C-terminal His-tagged At5g43760 expressed in Saccharomyces cerevisiae INVSc1 at 100 uM after 18 to 20 hr by GC/MS analysis
T1 sequence (whole entry): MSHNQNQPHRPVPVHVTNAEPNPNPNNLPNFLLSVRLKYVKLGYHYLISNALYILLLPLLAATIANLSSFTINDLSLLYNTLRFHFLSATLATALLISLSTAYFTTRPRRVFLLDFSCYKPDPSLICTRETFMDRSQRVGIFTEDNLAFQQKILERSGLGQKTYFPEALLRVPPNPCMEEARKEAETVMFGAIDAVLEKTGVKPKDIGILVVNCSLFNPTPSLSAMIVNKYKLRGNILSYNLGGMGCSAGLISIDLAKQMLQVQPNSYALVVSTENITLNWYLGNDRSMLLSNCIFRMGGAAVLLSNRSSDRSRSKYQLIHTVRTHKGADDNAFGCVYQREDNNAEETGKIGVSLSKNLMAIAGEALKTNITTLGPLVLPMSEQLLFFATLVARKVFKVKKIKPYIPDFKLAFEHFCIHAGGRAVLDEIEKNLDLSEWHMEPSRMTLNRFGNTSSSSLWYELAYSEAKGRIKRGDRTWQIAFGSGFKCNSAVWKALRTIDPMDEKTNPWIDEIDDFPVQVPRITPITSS
How it was run: (§1)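 pYES2 galactose-inducible constructs in INVSc1, grown at 28°C in uracil-dropout minimal medium with 2% glucose. Log-phase cells were induced in 1% raffinose/2% galactose with herbicide at final 100 μM, in 50-ml culture for 18–20 h, then freeze-dried. FAMEs were made in 1 M methanolic HCl/5% dimethoxypropane at 80°C for 1 h under N2 and run on GC/MS. VLCFA profile was compared with herbicide-free elongase-expressing cells.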

[4] = target: T2, 3-ketoacyl-CoA synthase 2 (Arabidopsis thaliana) (UniProt Q5XEP9); assay: Inhibition of Arbidopsis thaliana C-terminal His-tagged At1g04220 expressed in Saccharomyces cerevisiae INVSc1 at 100 uM after 18 to 20 hr by GC/MS analysis; how it was run: as §1
T2 sequence (whole entry): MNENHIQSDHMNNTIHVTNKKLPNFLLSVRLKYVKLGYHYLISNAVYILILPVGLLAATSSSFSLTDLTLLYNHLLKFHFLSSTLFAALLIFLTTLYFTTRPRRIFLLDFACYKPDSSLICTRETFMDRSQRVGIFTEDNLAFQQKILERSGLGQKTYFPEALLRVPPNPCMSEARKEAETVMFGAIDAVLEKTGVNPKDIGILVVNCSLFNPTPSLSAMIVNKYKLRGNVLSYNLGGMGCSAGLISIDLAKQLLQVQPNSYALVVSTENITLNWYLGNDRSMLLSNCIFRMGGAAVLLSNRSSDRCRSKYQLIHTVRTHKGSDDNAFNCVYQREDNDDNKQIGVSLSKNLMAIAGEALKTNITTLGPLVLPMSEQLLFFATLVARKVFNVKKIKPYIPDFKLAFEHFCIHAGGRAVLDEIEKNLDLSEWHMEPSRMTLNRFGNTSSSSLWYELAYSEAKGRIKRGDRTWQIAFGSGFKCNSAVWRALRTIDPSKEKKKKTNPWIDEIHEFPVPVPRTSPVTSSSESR

[5] = target: T3, 3-ketoacyl-CoA synthase 5 (Arabidopsis thaliana) (UniProt Q9C6L5); assay: Inhibition of Arbidopsis thaliana C-terminal His-tagged CER60 expressed in Saccharomyces cerevisiae INVSc1 at 100 uM after 18 to 20 hr by GC/MS analysis; how it was run: as §1
T3 sequence (whole entry): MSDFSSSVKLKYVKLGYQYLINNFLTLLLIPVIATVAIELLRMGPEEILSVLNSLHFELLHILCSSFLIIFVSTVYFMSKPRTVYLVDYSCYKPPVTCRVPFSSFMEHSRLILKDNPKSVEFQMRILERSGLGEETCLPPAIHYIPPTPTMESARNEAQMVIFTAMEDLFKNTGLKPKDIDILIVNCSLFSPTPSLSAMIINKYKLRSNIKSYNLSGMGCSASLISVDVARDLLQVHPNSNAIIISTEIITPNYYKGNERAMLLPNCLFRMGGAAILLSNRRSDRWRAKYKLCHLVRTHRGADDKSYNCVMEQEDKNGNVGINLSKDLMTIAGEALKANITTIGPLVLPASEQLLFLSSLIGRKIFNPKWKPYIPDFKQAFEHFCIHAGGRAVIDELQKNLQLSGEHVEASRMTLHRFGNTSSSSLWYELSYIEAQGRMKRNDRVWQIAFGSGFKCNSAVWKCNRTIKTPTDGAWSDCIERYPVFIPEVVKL

[6] = target: T4, 3-ketoacyl-CoA synthase 17 (Arabidopsis thaliana) (UniProt O65677); assay: Inhibition of Arbidopsis thaliana C-terminal His-tagged KCS2 expressed in Saccharomyces cerevisiae INVSc1 at 100 uM after 18 to 20 hr by GC/MS analysis; how it was run: as §1
T4 sequence (whole entry): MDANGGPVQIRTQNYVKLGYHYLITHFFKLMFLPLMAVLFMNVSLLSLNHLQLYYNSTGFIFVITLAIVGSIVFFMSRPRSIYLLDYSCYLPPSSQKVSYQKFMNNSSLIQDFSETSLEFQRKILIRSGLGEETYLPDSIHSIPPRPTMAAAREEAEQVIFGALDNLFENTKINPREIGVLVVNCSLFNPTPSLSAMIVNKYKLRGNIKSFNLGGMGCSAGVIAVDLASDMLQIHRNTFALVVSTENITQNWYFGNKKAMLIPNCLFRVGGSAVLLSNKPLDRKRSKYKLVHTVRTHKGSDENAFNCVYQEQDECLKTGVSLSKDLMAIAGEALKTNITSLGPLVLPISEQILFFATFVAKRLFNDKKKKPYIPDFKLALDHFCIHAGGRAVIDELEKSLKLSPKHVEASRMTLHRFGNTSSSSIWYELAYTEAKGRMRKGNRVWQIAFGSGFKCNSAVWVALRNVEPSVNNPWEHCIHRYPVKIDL

[7] = target: T5, 3-ketoacyl-CoA synthase 1 (Arabidopsis thaliana) (UniProt Q9MAM3); assay: Inhibition of Arbidopsis thaliana C-terminal His-tagged KCS1 expressed in Saccharomyces cerevisiae INVSc1 at 100 uM after 18 to 20 hr by GC/MS analysis; how it was run: as §1
T5 sequence (whole entry): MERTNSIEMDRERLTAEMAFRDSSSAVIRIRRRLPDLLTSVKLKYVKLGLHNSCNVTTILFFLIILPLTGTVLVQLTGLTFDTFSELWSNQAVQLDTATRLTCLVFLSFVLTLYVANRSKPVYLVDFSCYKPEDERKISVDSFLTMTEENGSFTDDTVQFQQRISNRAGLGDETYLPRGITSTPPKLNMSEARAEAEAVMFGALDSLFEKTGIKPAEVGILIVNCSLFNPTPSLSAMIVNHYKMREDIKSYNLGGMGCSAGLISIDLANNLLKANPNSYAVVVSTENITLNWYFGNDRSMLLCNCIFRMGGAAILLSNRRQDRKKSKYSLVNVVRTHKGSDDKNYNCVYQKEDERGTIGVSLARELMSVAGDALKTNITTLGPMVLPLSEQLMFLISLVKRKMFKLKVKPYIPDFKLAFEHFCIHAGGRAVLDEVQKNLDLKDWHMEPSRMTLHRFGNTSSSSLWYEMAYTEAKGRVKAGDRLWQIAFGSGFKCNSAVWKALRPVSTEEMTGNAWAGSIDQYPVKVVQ

[8] = target: T6, 3-ketoacyl-CoA synthase 18 (Arabidopsis thaliana) (UniProt Q38860); assay: Inhibition of Arbidopsis thaliana C-terminal His-tagged FAE1 expressed in Saccharomyces cerevisiae INVSc1 at 100 uM after 18 to 20 hr by GC/MS analysis; how it was run: as §1
T6 sequence (whole entry): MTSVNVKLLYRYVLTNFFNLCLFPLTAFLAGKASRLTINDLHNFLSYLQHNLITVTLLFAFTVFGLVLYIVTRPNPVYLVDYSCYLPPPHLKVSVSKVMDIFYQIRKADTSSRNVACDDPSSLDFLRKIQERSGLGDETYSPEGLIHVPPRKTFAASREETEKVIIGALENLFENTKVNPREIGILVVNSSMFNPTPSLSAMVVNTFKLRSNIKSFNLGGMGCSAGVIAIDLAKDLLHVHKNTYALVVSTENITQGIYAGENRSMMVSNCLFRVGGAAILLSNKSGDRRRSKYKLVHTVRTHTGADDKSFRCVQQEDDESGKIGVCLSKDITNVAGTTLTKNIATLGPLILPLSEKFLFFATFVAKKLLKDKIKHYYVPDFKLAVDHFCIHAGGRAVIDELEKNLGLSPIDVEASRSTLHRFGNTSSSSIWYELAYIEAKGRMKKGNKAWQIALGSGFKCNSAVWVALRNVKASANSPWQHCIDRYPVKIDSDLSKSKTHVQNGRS

CCc1cccc(CC)c1N(COC)C(=O)CCl [ALACHLOR]
Activity [1]: Non-toxic | Activity [2]: inactive | inhibition [3]: Active | inhibition [4]: inactive | inhibition [5]: Active | inhibition [6]: Active | inhibition [7]: Active | inhibition [8]: inactive

CCS(=O)(=O)Oc1ccc2c(c1)C(C)(C)CO2 [BENFURESATE]
Activity [1]: Non-toxic | Activity [2]: Active | inhibition [3]: inactive | inhibition [4]: inactive | inhibition [5]: inactive | inhibition [6]: inactive | inhibition [7]: inactive | inhibition [8]: inactive

CCN(CC)C(=O)n1cnc(S(=O)(=O)c2c(C)cc(C)cc2C)n1 [CAFENSTROLE]
Activity [1]: Non-toxic | Activity [2]: Active | inhibition [3]: Active | inhibition [4]: Active | inhibition [5]: Active | inhibition [6]: Active | inhibition [7]: Active | inhibition [8]: Active

CN(C)C(=O)C(c1ccccc1)c1ccccc1 [DIPHENAMIDE]
Activity [1]: Non-toxic | Activity [2]: inactive | inhibition [3]: inactive | inhibition [4]: inactive | inhibition [5]: inactive | inhibition [6]: inactive | inhibition [7]: inactive | inhibition [8]: inactive

CCOC1Oc2ccc(OS(C)(=O)=O)cc2C1(C)C (configuration not stated) [ETHOFUMESATE]
Activity [1]: Non-toxic | Activity [2]: Active | inhibition [3]: inactive | inhibition [4]: inactive | inhibition [5]: inactive | inhibition [6]: inactive | inhibition [7]: inactive | inhibition [8]: inactive

CCN(C(=O)n1nnn(-c2ccccc2Cl)c1=O)C1CCCCC1 [FENTRAZAMIDE]
Activity [1]: Non-toxic | Activity [2]: Active | inhibition [3]: Active | inhibition [4]: inactive | inhibition [5]: inactive | inhibition [6]: Active | inhibition [7]: Active | inhibition [8]: inactive

CC(C)N(C(=O)COc1nnc(C(F)(F)F)s1)c1ccc(F)cc1 [FLUFENACET]
Activity [1]: Non-toxic | Activity [2]: Active | inhibition [3]: Active | inhibition [4]: Active | inhibition [5]: Active | inhibition [6]: Active | inhibition [7]: Active | inhibition [8]: Active

CCN(CC)C(=O)C(C)Oc1cccc2ccccc12 (configuration not stated) [NAPROPAMIDE]
Activity [1]: Non-toxic | Activity [2]: inactive | inhibition [3]: inactive | inhibition [4]: inactive | inhibition [5]: inactive | inhibition [6]: inactive | inhibition [7]: inactive | inhibition [8]: inactive

CC(C)N(C(=O)SCC(Cl)=C(Cl)Cl)C(C)C [TRIALLATE]
Activity [1]: Non-toxic | Activity [2]: inactive | inhibition [3]: inactive | inhibition [4]: inactive | inhibition [5]: Active | inhibition [6]: inactive | inhibition [7]: inactive | inhibition [8]: inactive
